High-throughput results deposited in PubChem BioAssay by several laboratories.
NALP3 yeast inh = NALP3 inhibition in yeast. Yeast reconstituted NLRP3/ASC/caspase-1, beta-gal luminescence, 24 h. inhibition, % at 10 µM. actives 0.39% (n = 330,000);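 active means inhibition of 50% or more; inactive means inhibition below 50%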;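 further: plate controls were induced DMSO wells for no effect and uninduced yeast grown without galactose for full effect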
T cell modulator = T cell immune modulators affecting CD8 T cell-vesicle binding; actives 0.068% (n = 330,000); 2C CD8+ T cell-vesicle binding, flow cytometry; hits give low values; response (vesicle binding), % at 7 µM;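 active means response, share of CD8 T cells binding vesicles, and their 90th percentile fluorescence all below set limits, cut at about 80% in these data, passing the limit was not always enough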;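 further: values below 100% mean blocked vesicle binding to the CD8+ T cells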
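Assay system: 2C TCR transgenic mouse naive CD8+ T cells, MACS-purified | Read-out: CD8+ gate FL2 mean fluorescence as % of same-row positive control | Signal: High-throughput flow cytometry with anti-B7-1 and anti-CD8 staining | Timing: Binding step 1.5 h, 37 °C, antibody labelling 20 min, ice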
NALP1 yeast inh = NALP1 inhibition. S. cerevisiae NALP1/ASC/caspase-1 growth, X-gal OD620, 72 h. inhibition, % at 10 µM. actives 0.61% (n = 280,000). AID 2071; in the data active means inhibition mostly above about 24%, no sharp cut-off; inactive means mostly below about 32%
Bfl-1 A1 inh = inhibitors of the anti-apoptotic protein A1, read as caspase activation. actives 0.066% (n = 330,000). AID 2462. MEF A1-2A-BIM cells, Caspase-Glo 3/7 luminescence, 3 h; percent of clofoctol response, vehicle zero. caspase activation, % (concentration not given with the values);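 active means over half of replicate activation scores above 10%, or exactly half above 10 with the replicate mean above 10; inconclusive means replicate mean below 10 yet half the replicates above 10; inactive means over half of replicates below 10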
NALP3 confirm = NALP3 inhibition confirmation in yeast; shares compounds with NALP3 yeast inh; yeast expressing human NALP3, luminescence; inhibition, % at 10 µM; actives 81% (n = 1,300); AID 435006; in the data active means inhibition above about 48%
Casp1-ASC yeast = counter-screen for NALP3 inhibitors: yeast caspase-1-ASC | shares compounds with NALP3 yeast inh | yeast expressing Caspase-1-ASC, luminescence counter screen | inhibition, % at 10 µM | actives 66% (n = 1,000) | AID 488784
NALP3 retest = confirmation retest of NALP3 inhibitors in yeast. yeast expressing human NALP3, luminescence read-out. AID 488794. actives 53% (n = 1,000). shares compounds with NALP3 yeast inh. inhibition, % at 10 µM
The depositor's hits bear a star. Only some compounds are listed: those with a hit (about 1% of all), similar ones and a draw of the others. Unless noted, no stated cut-off is given here; in the data, active means inhibition above about 50%; inactive means the rest.

What do the screens show for `O=C(NC1CCCCC1)c1c(O)nc2sccn2c1=O`?
NALP3 yeast inh: 58*; T cell modulator: 413; Bfl-1 A1 inh: 0; NALP3 confirm: 74*; Casp1-ASC yeast: 34; NALP3 retest: 42

What do the screens show for `Cn1nnnc1SC1CC(=O)N(c2ccccc2)C1=O` (stereo not given)?
NALP3 yeast inh: 8; T cell modulator: 147; NALP1 yeast inh: 32; Bfl-1 A1 inh: -1

Results for CCCn1nnc(NC(=O)c2sc3ccccc3c2Cl)n1 ?
NALP3 yeast inh: 51*; T cell modulator: 478; NALP1 yeast inh: 27; Bfl-1 A1 inh: -1; NALP3 confirm: 54*; Casp1-ASC yeast: 45; NALP3 retest: 48

How did COc1ccc(NC(=O)CN(c2ccccc2F)S(=O)(=O)c2ccc(C)cc2)cc1 do in these assays?
NALP3 yeast inh: 19; T cell modulator: 160; NALP1 yeast inh: 29; Bfl-1 A1 inh: 1

How did CC1=NN(C(=O)c2ccc(C)cc2)C(O)(C(F)(F)OC(F)(F)F)C1 (stereo not given) do in these assays?
NALP3 yeast inh: 53*; T cell modulator: 565; NALP1 yeast inh: 4; Bfl-1 A1 inh: 1; NALP3 confirm: 54*; Casp1-ASC yeast: 48; NALP3 retest: 35

What do the screens show for `N#C/C(=N\Nc1ccccc1)C(N)=S`?
NALP3 yeast inh: 23; T cell modulator: 175; NALP1 yeast inh: -33; Bfl-1 A1 inh: -2

What do the screens show for `NCCc1nnc(SCC(=O)Nc2ccc(Br)cc2)o1`?
NALP3 yeast inh: 58*; T cell modulator: 264; NALP1 yeast inh: 3; Bfl-1 A1 inh: 0; NALP3 confirm: 70*; Casp1-ASC yeast: 53*; NALP3 retest: 49

How did O=C(Nc1ccc(Cl)cc1)c1cc2c(cc1O)[nH]c1ccccc12 do in these assays?
NALP3 yeast inh: 53*; T cell modulator: 67; NALP1 yeast inh: 30; Bfl-1 A1 inh: 1; NALP3 confirm: 77*; Casp1-ASC yeast: 72*; NALP3 retest: 91*

What do the screens show for `COc1cc(C(=O)NCC2CCCCC2)ccc1OCc1c(C)noc1C`?
NALP3 yeast inh: -6; T cell modulator: 321; Bfl-1 A1 inh: 0

What do the screens show for `Cc1ccc(CNC(=O)CCn2cc(-c3ccc(C)cc3)nc2CCN)cc1`?
NALP3 yeast inh: 17; T cell modulator: 364; Bfl-1 A1 inh: 1

How did Cc1cnc(NC(=O)c2nn(C)cc2[N+](=O)[O-])s1 do in these assays?
NALP3 yeast inh: 3; NALP1 yeast inh: 16

What do the screens show for `Cc1ccc2ncccc2c1`?
NALP3 yeast inh: 12; T cell modulator: 733; Bfl-1 A1 inh: 0

What do the screens show for `CC(C)NC(=O)c1c(O)c2ccccc2[nH]c1=O`?
NALP3 yeast inh: 54*; T cell modulator: 250; NALP1 yeast inh: 10; Bfl-1 A1 inh: -1; NALP3 confirm: 72*; Casp1-ASC yeast: 37; NALP3 retest: 53*

How did CS(=O)(=O)N(CC(=O)N1CCC(C(N)=O)CC1)Cc1ccc(Cl)c(Cl)c1 do in these assays?
NALP3 yeast inh: 16; T cell modulator: 289; NALP1 yeast inh: 1; Bfl-1 A1 inh: 0

What do the screens show for `O=C(Nc1ccc([N+](=O)[O-])cc1Cl)c1cc(Cl)ccc1O`?
NALP3 yeast inh: 96*; T cell modulator: 348; Bfl-1 A1 inh: -11; NALP3 confirm: 99*; Casp1-ASC yeast: 100*; NALP3 retest: 97*

How did COc1cccc(NC(=O)c2cnc(SC)nc2)c1 do in these assays?
NALP3 yeast inh: 69*; T cell modulator: 343; NALP1 yeast inh: 11; Bfl-1 A1 inh: -1; NALP3 confirm: 72*; Casp1-ASC yeast: 68*; NALP3 retest: 58*

How did O=C(NC1CCN(Cc2ccccc2)CC1)c1ccccc1Cl do in these assays?
NALP3 yeast inh: 17; T cell modulator: 224; NALP1 yeast inh: 19; Bfl-1 A1 inh: 0

Results for O=C(Nc1scc(-c2ccc(Br)cc2)c1C(=O)O)c1ccccc1F ?
NALP3 yeast inh: 82*; T cell modulator: 194; Bfl-1 A1 inh: -2; NALP3 confirm: 91*

What do the screens show for `Cc1ccc(-c2csc(NC(=O)c3ccccc3F)c2C(=O)O)cc1`?
NALP3 yeast inh: 71*; T cell modulator: 142; NALP1 yeast inh: 4; Bfl-1 A1 inh: -5; NALP3 confirm: 86*; Casp1-ASC yeast: 76*; NALP3 retest: 64*

Results for CCN(CC(=O)Nc1ccc(OC)cc1)C(=O)CN1C(=O)NC(C)(c2ccc3ccccc3c2)C1=O (stereo not given) ?
NALP3 yeast inh: 6; T cell modulator: 180; NALP1 yeast inh: 5; Bfl-1 A1 inh: 1

How did CCSc1nnc(NC(=O)c2ccccn2)s1 do in these assays?
NALP3 yeast inh: 55*; T cell modulator: 250; NALP1 yeast inh: 24; Bfl-1 A1 inh: 0; NALP3 confirm: 61*

Results for COc1ccc(-n2ncc3c(N4CCC(C)CC4)ncnc32)cc1 ?
NALP3 yeast inh: 14; T cell modulator: 332; NALP1 yeast inh: 18; Bfl-1 A1 inh: -2

How did CCOc1c(Cl)cc(CNCC(C)C)cc1OC do in these assays?
NALP3 yeast inh: 8; T cell modulator: 155; NALP1 yeast inh: 69; Bfl-1 A1 inh: 0

What do the screens show for `CCN(Cc1ccccc1)C(=O)Cn1c(=O)n(CC(=O)N2CCCCC2)c(=O)c2sccc21`?
NALP3 yeast inh: 19; T cell modulator: 531; NALP1 yeast inh: 16; Bfl-1 A1 inh: -1

Results for O=C(c1ccc(F)cc1)n1ccc(-c2cnc(-c3ccccc3)s2)n1 ?
NALP3 yeast inh: 73*; T cell modulator: 335; NALP1 yeast inh: 5; Bfl-1 A1 inh: -8; NALP3 confirm: 57*; Casp1-ASC yeast: 12; NALP3 retest: -1

What do the screens show for `CN(C)CCCN(C(=O)c1cc(-c2cccs2)nc2ccccc12)c1nc2ccc(F)cc2s1`?
NALP3 yeast inh: 52*; T cell modulator: 368; NALP1 yeast inh: 29; Bfl-1 A1 inh: 0; NALP3 confirm: 65*; Casp1-ASC yeast: 50*; NALP3 retest: 46

How did CCc1noc(C)c1C(=O)Nc1nc(-c2cccs2)cs1 do in these assays?
NALP3 yeast inh: 56*; T cell modulator: 500; Bfl-1 A1 inh: 0; NALP3 confirm: 71*; Casp1-ASC yeast: 62*; NALP3 retest: 60*
